# Results from ChEMBL document CHEMBL4715736, “Identification of anticancer agents based on the thieno[2,3-b]pyridine and 1H-pyrazole molecular scaffolds” (2016).
# System: HCC 2998
# Test: Growth inhibition of human HCC 2998 cells assessed as cell growth at 10 uM incubated for 48 hrs by sulforhodamine B assay relative to control
# Type: functional
# Conditions: read-out: Activity
# Method in brief: (§1)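 NCI Developmental Therapeutics Program NCI60 panel. Compounds that were active in the 10 µM one-dose screen went on to dose–response testing. Growth at each concentration is expressed relative to untreated control (100%). GI50 (concentration giving 50% of maximal inhibition of proliferation) and TGI (concentration giving total growth inhibition) were derived from the curves.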
row,SMILES,growth at 10 µM [%]
1,COc1ccc(S(=O)(=O)n2ccc(-c3ccc4c(c3)CCC(C)(C)O4)n2)cc1OC,78.9
2,Cc1cc(C)cc(S(=O)(=O)n2ccc(-c3ccc4c(c3)CCC(C)(C)O4)n2)c1,88.2
3,CC1(C)CCc2cc(-c3ccn(S(=O)(=O)c4ccc(Cl)cc4Cl)n3)ccc2O1,99.1

# System: TK-10
# Test: Growth inhibition of human TK-10 cells assessed as cell growth at 10 uM incubated for 48 hrs by sulforhodamine B assay relative to control
# Type: functional
# Conditions: read-out: Activity
# Method in brief: (§2)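 Run by the NCI Developmental Therapeutics Program as part of its 60-line human tumour panel. Each compound tested at a single 10 µM dose. Growth expressed as % relative to untreated control cells (100%).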
row,SMILES,growth at 10 µM [%]
1,COc1ccc(S(=O)(=O)n2ccc(-c3ccc4c(c3)CCC(C)(C)O4)n2)cc1OC,72.1
2,CC1(C)CCc2cc(-c3ccn(S(=O)(=O)c4ccc(Cl)cc4Cl)n3)ccc2O1,68.7

# System: SW-620
# Test: Growth inhibition of human SW-620 cells assessed as cell growth at 10 uM incubated for 48 hrs by sulforhodamine B assay relative to control
# Type: functional
# Conditions: read-out: Activity
# Method in brief: as §2
row,SMILES,growth at 10 µM [%]
1,COc1ccc(S(=O)(=O)n2ccc(-c3ccc4c(c3)CCC(C)(C)O4)n2)cc1OC,79.9
2,Cc1cc(C)cc(S(=O)(=O)n2ccc(-c3ccc4c(c3)CCC(C)(C)O4)n2)c1,88.3
3,CC1(C)CCc2cc(-c3ccn(S(=O)(=O)c4ccc(Cl)cc4Cl)n3)ccc2O1,91.9

# System: 786-0
# Test: Growth inhibition of human 786-0 cells assessed as cell growth at 10 uM incubated for 48 hrs by sulforhodamine B assay relative to control
# Type: functional
# Conditions: read-out: Activity
# Method in brief: as §1
row,SMILES,growth at 10 µM [%]
1,COc1ccc(S(=O)(=O)n2ccc(-c3ccc4c(c3)CCC(C)(C)O4)n2)cc1OC,79.4
2,Cc1cc(C)cc(S(=O)(=O)n2ccc(-c3ccc4c(c3)CCC(C)(C)O4)n2)c1,82.8
3,CC1(C)CCc2cc(-c3ccn(S(=O)(=O)c4ccc(Cl)cc4Cl)n3)ccc2O1,79

# System: SR
# Test: Growth inhibition of human SR cells assessed as cell growth at 10 uM incubated for 48 hrs by sulforhodamine B assay relative to control
# Type: functional
# Conditions: read-out: Activity
# Method in brief: as §2
row,SMILES,growth at 10 µM [%]
1,COc1ccc(S(=O)(=O)n2ccc(-c3ccc4c(c3)CCC(C)(C)O4)n2)cc1OC,60.2
2,Cc1cc(C)cc(S(=O)(=O)n2ccc(-c3ccc4c(c3)CCC(C)(C)O4)n2)c1,76.5
3,CC1(C)CCc2cc(-c3ccn(S(=O)(=O)c4ccc(Cl)cc4Cl)n3)ccc2O1,77.9

# System: NCI-H522
# Test: Growth inhibition of human NCI-H522 cells assessed as cell growth at 10 uM incubated for 48 hrs by sulforhodamine B assay relative to control
# Type: functional
# Conditions: read-out: Activity
# Method in brief: (§3)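 Submitted to the NCI Developmental Therapeutics Program for the NCI60 human tumour cell line panel. First screen at a single 10 µM concentration. Read-out is growth relative to untreated control cells set at 100%.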
row,SMILES,growth at 10 µM [%]
1,COc1ccc(S(=O)(=O)n2ccc(-c3ccc4c(c3)CCC(C)(C)O4)n2)cc1OC,65.8
2,CC1(C)CCc2cc(-c3ccn(S(=O)(=O)c4ccc(Cl)cc4Cl)n3)ccc2O1,60.4

# System: OVCAR-8
# Test: Growth inhibition of human OVCAR-8 cells assessed as cell growth at 10 uM incubated for 48 hrs by sulforhodamine B assay relative to control
# Type: functional
# Conditions: read-out: Activity
# Method in brief: as §2
row,SMILES,growth at 10 µM [%]
1,COc1ccc(S(=O)(=O)n2ccc(-c3ccc4c(c3)CCC(C)(C)O4)n2)cc1OC,74.6
2,Cc1cc(C)cc(S(=O)(=O)n2ccc(-c3ccc4c(c3)CCC(C)(C)O4)n2)c1,91
3,CC1(C)CCc2cc(-c3ccn(S(=O)(=O)c4ccc(Cl)cc4Cl)n3)ccc2O1,97

# System: COLO 205
# Test: Growth inhibition of human COLO 205 cells assessed as cell growth at 10 uM incubated for 48 hrs by sulforhodamine B assay relative to control
# Type: functional
# Conditions: read-out: Activity
# Method in brief: as §1
row,SMILES,growth at 10 µM [%]
1,COc1ccc(S(=O)(=O)n2ccc(-c3ccc4c(c3)CCC(C)(C)O4)n2)cc1OC,87.1
2,Cc1cc(C)cc(S(=O)(=O)n2ccc(-c3ccc4c(c3)CCC(C)(C)O4)n2)c1,103
3,CC1(C)CCc2cc(-c3ccn(S(=O)(=O)c4ccc(Cl)cc4Cl)n3)ccc2O1,106

# System: K562
# Test: Growth inhibition of human K562 cells assessed as cell growth at 10 uM incubated for 48 hrs by sulforhodamine B assay relative to control
# Type: functional
# Conditions: read-out: Activity
# Method in brief: as §3
row,SMILES,growth at 10 µM [%]
1,COc1ccc(S(=O)(=O)n2ccc(-c3ccc4c(c3)CCC(C)(C)O4)n2)cc1OC,53
2,Cc1cc(C)cc(S(=O)(=O)n2ccc(-c3ccc4c(c3)CCC(C)(C)O4)n2)c1,85.8
3,CC1(C)CCc2cc(-c3ccn(S(=O)(=O)c4ccc(Cl)cc4Cl)n3)ccc2O1,75.7

# System: OVCAR-4
# Test: Growth inhibition of human OVCAR-4 cells assessed as cell growth at 10 uM incubated for 48 hrs by sulforhodamine B assay relative to control
# Type: functional
# Conditions: read-out: Activity
# Method in brief: as §2
row,SMILES,growth at 10 µM [%]
1,COc1ccc(S(=O)(=O)n2ccc(-c3ccc4c(c3)CCC(C)(C)O4)n2)cc1OC,46
2,Cc1cc(C)cc(S(=O)(=O)n2ccc(-c3ccc4c(c3)CCC(C)(C)O4)n2)c1,67.3
3,CC1(C)CCc2cc(-c3ccn(S(=O)(=O)c4ccc(Cl)cc4Cl)n3)ccc2O1,69

# System: T47D
# Test: Growth inhibition of human T47D cells assessed as cell growth at 10 uM incubated for 48 hrs by sulforhodamine B assay relative to control
# Type: functional
# Conditions: read-out: Activity
# Method in brief: as §2
row,SMILES,growth at 10 µM [%]
1,COc1ccc(S(=O)(=O)n2ccc(-c3ccc4c(c3)CCC(C)(C)O4)n2)cc1OC,43.7
2,Cc1cc(C)cc(S(=O)(=O)n2ccc(-c3ccc4c(c3)CCC(C)(C)O4)n2)c1,58.2
3,CC1(C)CCc2cc(-c3ccn(S(=O)(=O)c4ccc(Cl)cc4Cl)n3)ccc2O1,76.6

# System: LOX IMVI
# Test: Growth inhibition of human LOX IMVI cells assessed as cell growth at 10 uM incubated for 48 hrs by sulforhodamine B assay relative to control
# Type: functional
# Conditions: read-out: Activity
# Method in brief: as §3
row,SMILES,growth at 10 µM [%]
1,COc1ccc(S(=O)(=O)n2ccc(-c3ccc4c(c3)CCC(C)(C)O4)n2)cc1OC,76.7
2,Cc1cc(C)cc(S(=O)(=O)n2ccc(-c3ccc4c(c3)CCC(C)(C)O4)n2)c1,95
3,CC1(C)CCc2cc(-c3ccn(S(=O)(=O)c4ccc(Cl)cc4Cl)n3)ccc2O1,104

# System: DU-145
# Test: Growth inhibition of human DU-145 cells assessed as cell growth at 10 uM incubated for 48 hrs by sulforhodamine B assay relative to control
# Type: functional
# Conditions: read-out: Activity
# Method in brief: as §1
row,SMILES,growth at 10 µM [%]
1,COc1ccc(S(=O)(=O)n2ccc(-c3ccc4c(c3)CCC(C)(C)O4)n2)cc1OC,82.6
2,Cc1cc(C)cc(S(=O)(=O)n2ccc(-c3ccc4c(c3)CCC(C)(C)O4)n2)c1,89.8
3,CC1(C)CCc2cc(-c3ccn(S(=O)(=O)c4ccc(Cl)cc4Cl)n3)ccc2O1,96.9

# System: RPMI-8226
# Test: Growth inhibition of human RPMI-8226 cells assessed as cell growth at 10 uM incubated for 48 hrs by sulforhodamine B assay relative to control
# Type: functional
# Conditions: read-out: Activity
# Method in brief: as §2
row,SMILES,growth at 10 µM [%]
1,COc1ccc(S(=O)(=O)n2ccc(-c3ccc4c(c3)CCC(C)(C)O4)n2)cc1OC,59
2,Cc1cc(C)cc(S(=O)(=O)n2ccc(-c3ccc4c(c3)CCC(C)(C)O4)n2)c1,73.2
3,CC1(C)CCc2cc(-c3ccn(S(=O)(=O)c4ccc(Cl)cc4Cl)n3)ccc2O1,79

# System: NCI-H23
# Test: Growth inhibition of human NCI-H23 cells assessed as cell growth at 10 uM incubated for 48 hrs by sulforhodamine B assay relative to control
# Type: functional
# Conditions: read-out: Activity
# Method in brief: as §3
row,SMILES,growth at 10 µM [%]
1,COc1ccc(S(=O)(=O)n2ccc(-c3ccc4c(c3)CCC(C)(C)O4)n2)cc1OC,56
2,Cc1cc(C)cc(S(=O)(=O)n2ccc(-c3ccc4c(c3)CCC(C)(C)O4)n2)c1,73.6
3,CC1(C)CCc2cc(-c3ccn(S(=O)(=O)c4ccc(Cl)cc4Cl)n3)ccc2O1,98.1

# System: SF-268
# Test: Growth inhibition of human SF-268 cells assessed as cell growth at 10 uM incubated for 48 hrs by sulforhodamine B assay relative to control
# Type: functional
# Conditions: read-out: Activity
# Method in brief: as §2
row,SMILES,growth at 10 µM [%]
1,COc1ccc(S(=O)(=O)n2ccc(-c3ccc4c(c3)CCC(C)(C)O4)n2)cc1OC,85.3
2,Cc1cc(C)cc(S(=O)(=O)n2ccc(-c3ccc4c(c3)CCC(C)(C)O4)n2)c1,88.3
3,CC1(C)CCc2cc(-c3ccn(S(=O)(=O)c4ccc(Cl)cc4Cl)n3)ccc2O1,99.5

# System: MDA-MB-231
# Test: Growth inhibition of human MDA-MB-231 cells assessed as cell growth at 10 uM incubated for 48 hrs by sulforhodamine B assay relative to control
# Type: functional
# Conditions: read-out: Activity
# Method in brief: as §3
row,SMILES,growth at 10 µM [%]
1,COc1ccc(S(=O)(=O)n2ccc(-c3ccc4c(c3)CCC(C)(C)O4)n2)cc1OC,82.5
2,Cc1cc(C)cc(S(=O)(=O)n2ccc(-c3ccc4c(c3)CCC(C)(C)O4)n2)c1,93.5
3,CC1(C)CCc2cc(-c3ccn(S(=O)(=O)c4ccc(Cl)cc4Cl)n3)ccc2O1,93.3

# System: MCF7
# Test: Growth inhibition of human MCF7 cells assessed as cell growth at 10 uM incubated for 48 hrs by sulforhodamine B assay relative to control
# Type: functional
# Conditions: read-out: Activity
# Method in brief: as §3
row,SMILES,growth at 10 µM [%]
1,COc1ccc(S(=O)(=O)n2ccc(-c3ccc4c(c3)CCC(C)(C)O4)n2)cc1OC,64.3
2,Cc1cc(C)cc(S(=O)(=O)n2ccc(-c3ccc4c(c3)CCC(C)(C)O4)n2)c1,81.5
3,CC1(C)CCc2cc(-c3ccn(S(=O)(=O)c4ccc(Cl)cc4Cl)n3)ccc2O1,86.6

# System: SK-MEL-2
# Test: Growth inhibition of human SK-MEL-2 cells assessed as cell growth at 10 uM incubated for 48 hrs by sulforhodamine B assay relative to control
# Type: functional
# Conditions: read-out: Activity
# Method in brief: as §2
row,SMILES,growth at 10 µM [%]
1,COc1ccc(S(=O)(=O)n2ccc(-c3ccc4c(c3)CCC(C)(C)O4)n2)cc1OC,56.1
2,CC1(C)CCc2cc(-c3ccn(S(=O)(=O)c4ccc(Cl)cc4Cl)n3)ccc2O1,79.7

# System: ACHN
# Test: Growth inhibition of human ACHN cells assessed as cell growth at 10 uM incubated for 48 hrs by sulforhodamine B assay relative to control
# Type: functional
# Conditions: read-out: Activity
# Method in brief: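 NCI Developmental Therapeutics Program NCI60 human tumour cell line panel, one-dose primary screen with every compound at 10 µM. Growth is expressed as % of untreated control cells (100%).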
row,SMILES,growth at 10 µM [%]
1,COc1ccc(S(=O)(=O)n2ccc(-c3ccc4c(c3)CCC(C)(C)O4)n2)cc1OC,78
2,Cc1cc(C)cc(S(=O)(=O)n2ccc(-c3ccc4c(c3)CCC(C)(C)O4)n2)c1,92.8
3,CC1(C)CCc2cc(-c3ccn(S(=O)(=O)c4ccc(Cl)cc4Cl)n3)ccc2O1,103

# System: CAKI-1
# Test: Growth inhibition of human CAKI-1 cells assessed as cell growth at 10 uM incubated for 48 hrs by sulforhodamine B assay relative to control
# Type: functional
# Conditions: read-out: Activity
# Method in brief: as §1
row,SMILES,growth at 10 µM [%]
1,COc1ccc(S(=O)(=O)n2ccc(-c3ccc4c(c3)CCC(C)(C)O4)n2)cc1OC,58.3
2,Cc1cc(C)cc(S(=O)(=O)n2ccc(-c3ccc4c(c3)CCC(C)(C)O4)n2)c1,72.5
3,CC1(C)CCc2cc(-c3ccn(S(=O)(=O)c4ccc(Cl)cc4Cl)n3)ccc2O1,83.8

# System: SNB-19
# Test: Growth inhibition of human SNB-19 cells assessed as cell growth at 10 uM incubated for 48 hrs by sulforhodamine B assay relative to control
# Type: functional
# Conditions: read-out: Activity
# Method in brief: as §2
row,SMILES,growth at 10 µM [%]
1,COc1ccc(S(=O)(=O)n2ccc(-c3ccc4c(c3)CCC(C)(C)O4)n2)cc1OC,87.4
2,Cc1cc(C)cc(S(=O)(=O)n2ccc(-c3ccc4c(c3)CCC(C)(C)O4)n2)c1,94.6
3,CC1(C)CCc2cc(-c3ccn(S(=O)(=O)c4ccc(Cl)cc4Cl)n3)ccc2O1,87.2
